ChEMBL document CHEMBL4732237, “Discovery of 4-alkoxy-2-aryl-6,7-dimethoxyquinolines as a new class of topoisomerase I inhibitors endowed with potent in vitro anticancer activity” (2021)

Tests used:
Format in all cases: functional
[1] = test system: SF-268; assay: Growth inhibition of human SF-268 cells incubated for 48 hrs by sulforhodamine B assay
In short: (§1)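 NCI five-dose screen (0.01–100 µM; five concentrations plus control). Cells grown in RPMI 1640/5% FBS/2 mM L-glutamine and preincubated 24 h, with time-zero plates TCA-fixed. Drug exposure 48 h at 37 °C, followed by SRB protein staining and reading at 515 nm. GI50 is the concentration at [(Ti-Tz)/(C-Tz)]×100 = 50.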

[2] = test system: OVCAR-8; assay: Growth inhibition of human OVCAR-8 cells incubated for 48 hrs by sulforhodamine B assay; in short: as §1
[3] = test system: RXF 393; assay: Growth inhibition of human RXF 393 cells incubated for 48 hrs by sulforhodamine B assay; in short: as §1
[4] = test system: MDA-MB-231; assay: Growth inhibition of human MDA-MB-231 cells incubated for 48 hrs by sulforhodamine B assay
In short: (§2)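 NCI five-dose screen covering 0.01–100 µM, prepared as 10-fold or ½-log dilutions from DMSO stock. Cells in RPMI 1640 with 5% FBS were exposed for 48 h at 37 °C after 24 h preincubation. Adherent cells were fixed with TCA (final 10%) and suspension cells were settled before fixing. Stain was SRB, read at 515 nm. GI50 = 50% reduction in net protein increase versus control, with Tz taken at drug addition.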

[5] = test system: KM12; assay: Growth inhibition of human KM12 cells incubated for 48 hrs by sulforhodamine B assay; in short: as §2
[6] = test system: NCI/ADR-RES; assay: Growth inhibition of human NCI/ADR-RES cells incubated for 48 hrs by sulforhodamine B assay; in short: as §1
[7] = test system: UO-31; assay: Growth inhibition of human UO-31 cells incubated for 48 hrs by sulforhodamine B assay
In short: (§3)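 NCI five-dose assay, with drug stocks in DMSO diluted in medium to five concentrations (10-fold or ½-log series). Cells in RPMI 1640/5% FBS were pre-incubated 24 h, and time-zero plates were TCA-fixed at drug addition. After 48 h at 37 °C, cells were TCA-fixed, SRB-stained and read at 515 nm. GI50 is from [(Ti-Tz)/(C-Tz)]×100 = 50, TGI from Ti = Tz, and LC50 from [(Ti-Tz)/Tz]×100 = -50.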

[8] = test system: COLO 205; assay: Growth inhibition of human COLO 205 cells incubated for 48 hrs by sulforhodamine B assay; in short: as §2
[9] = test system: OVCAR-4; assay: Growth inhibition of human OVCAR-4 cells incubated for 48 hrs by sulforhodamine B assay; in short: as §1
[10] = test system: NCI-H23; assay: Growth inhibition of human NCI-H23 cells incubated for 48 hrs by sulforhodamine B assay; in short: as §1
[11] = test system: MOLT-4; assay: Growth inhibition of human MOLT-4 cells incubated for 48 hrs by sulforhodamine B assay; in short: as §1
[12] = test system: Malme-3M; assay: Growth inhibition of human Malme-3M cells incubated for 48 hrs by sulforhodamine B assay; in short: as §1
[13] = test system: NCI-H226; assay: Growth inhibition of human NCI-H226 cells incubated for 48 hrs by sulforhodamine B assay; in short: as §1
[14] = test system: 786-0; assay: Growth inhibition of human 786-0 cells incubated for 48 hrs by sulforhodamine B assay; in short: as §2
[15] = test system: OVCAR-3; assay: Growth inhibition of human OVCAR-3 cells incubated for 48 hrs by sulforhodamine B assay; in short: as §1
[16] = test system: A549; assay: Growth inhibition of human A549 cells incubated for 48 hrs by sulforhodamine B assay; in short: as §2
[17] = test system: SK-MEL-2; assay: Growth inhibition of human SK-MEL-2 cells incubated for 48 hrs by sulforhodamine B assay; in short: as §1
[18] = test system: HCT-29; assay: Growth inhibition of human […] cells incubated for 48 hrs by sulforhodamine B assay; in short: as §2
[19] = test system: UACC-257; assay: Growth inhibition of human UACC-257 cells incubated for 48 hrs by sulforhodamine B assay; in short: as §3
[20] = test system: OVCAR-5; assay: Growth inhibition of human OVCAR-5 cells incubated for 48 hrs by sulforhodamine B assay; in short: as §1
[21] = test system: HL-60(TB); assay: Growth inhibition of human HL-60(TB) cells at 10 uM incubated for 48 hrs by sulforhodamine B assay relative to control; conditions: read-out: GI
In short: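 NCI-60 one-dose screen: same culture, 48 h drug exposure and SRB read-out. Reported as percent growth relative to no-drug control and to time-zero cell number; 0–100 means growth inhibition, below 0 means lethality.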

[22] = test system: SF-295; assay: Growth inhibition of human SF-295 cells at 10 uM incubated for 48 hrs by sulforhodamine B assay relative to control; conditions: read-out: GI
In short: (§4)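 NCI one-dose screen. Cells grown in RPMI 1640 with 5% FBS and 2 mM L-glutamine, plated and incubated 24 h at 37 °C, 5% CO2. DMSO-dissolved drug added, then 48 h further incubation. Adherent cells fixed with cold TCA, suspension cells fixed after settling. Stained with 0.4% SRB, absorbance read at 515 nm. Reported as percent growth relative to no-drug control and time-zero cell number.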

[23] = test system: UO-31; assay: Growth inhibition of human UO-31 cells at 10 uM incubated for 48 hrs by sulforhodamine B assay relative to control; conditions: read-out: GI
In short: (§5)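 NCI one-dose screen across a 59-line panel. Cells were grown in RPMI 1640 with 5% FBS and 2 mM L-glutamine, plated and pre-incubated 24 h, then exposed to drug for 48 h at 37 °C, 5% CO2. Adherent cells were fixed with cold TCA (10% final), stained with 0.4% SRB in 1% acetic acid and read at 515 nm. Result is percent growth relative to no-drug control and time-zero cell count.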

[24] = test system: MDA-MB-231; assay: Growth inhibition of human MDA-MB-231 cells at 10 uM incubated for 48 hrs by sulforhodamine B assay relative to control; conditions: read-out: GI
In short: (§6)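 NCI-60 single-dose screen. Cells were grown in RPMI 1640 with 5% FBS and 2 mM L-glutamine and plated 24 h before drug addition. Compound was added at one concentration in DMSO-derived medium and incubated for 48 h at 37 °C in 5% CO2. Read-out was SRB protein stain at 515 nm. Result is percent growth versus the no-drug control and the time-zero cell count; values below 0 indicate lethality.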

[25] = test system: M14; assay: Growth inhibition of human M14 cells at 10 uM incubated for 48 hrs by sulforhodamine B assay relative to control; conditions: read-out: GI; in short: as §6
[26] = test system: SK-OV-3; assay: Growth inhibition of human SK-OV-3 cells at 10 uM incubated for 48 hrs by sulforhodamine B assay relative to control; conditions: read-out: GI; in short: as §4
[27] = test system: SNB-75; assay: Growth inhibition of human SNB-75 cells at 10 uM incubated for 48 hrs by sulforhodamine B assay relative to control; conditions: read-out: GI; in short: as §4
[28] = test system: OVCAR-5; assay: Growth inhibition of human OVCAR-5 cells at 10 uM incubated for 48 hrs by sulforhodamine B assay relative to control; conditions: read-out: GI; in short: as §4
[29] = test system: MDA-MB-435; assay: Growth inhibition of human MDA-MB-435 cells at 10 uM incubated for 48 hrs by sulforhodamine B assay relative to control; conditions: read-out: GI; in short: as §6
[30] = test system: MCF7; assay: Growth inhibition of human MCF7 cells at 10 uM incubated for 48 hrs by sulforhodamine B assay relative to control; conditions: read-out: GI; in short: as §6
[31] = test system: U-251; assay: Growth inhibition of human U-251 cells at 10 uM incubated for 48 hrs by sulforhodamine B assay relative to control; conditions: read-out: GI; in short: as §5
[32] = test system: SF-268; assay: Growth inhibition of human SF-268 cells at 10 uM incubated for 48 hrs by sulforhodamine B assay relative to control; conditions: read-out: GI; in short: as §4

Compound	GI50 [1]	GI50 [2]	GI50 [3]	GI50 [4]	GI50 [5]	GI50 [6]	GI50 [7]	GI50 [8]	GI50 [9]	GI50 [10]	GI50 [11]	GI50 [12]	GI50 [13]	GI50 [14]	GI50 [15]	GI50 [16]	GI50 [17]	GI50 [18]	GI50 [19]	GI50 [20]	also measured
COc1cc2nc(-c3ccc(C(F)(F)F)cc3)cc(OCCCN3CCCCC3)c2cc1OC	3.76 µM	0.734 µM	1.09 µM	0.536 µM	2.92 µM	0.522 µM	2 µM	0.406 µM	2.91 µM	1.91 µM	1.7 µM	1.26 µM	0.37 µM	2.17 µM	2.44 µM	0.722 µM	2.64 µM	0.415 µM	1.7 µM	0.71 µM	
COc1cc2nc(-c3ccc(Cl)cc3)cc(OCCCN3CCCC3)c2cc1OC	2.53 µM	1.19 µM	1.17 µM	0.907 µM	2.46 µM	0.683 µM	1.72 µM	0.459 µM	3 µM	2.45 µM	1.5 µM	1.68 µM	0.898 µM	2.78 µM	2.71 µM	1.52 µM	2.16 µM	0.454 µM	1.96 µM	1.03 µM	inhibition of growth at 10 µM [21]: 62%; inhibition of growth at 10 µM [22]: 62%; inhibition of growth at 10 µM [23]: 62%; inhibition of growth at 10 µM [24]: 62%; inhibition of growth at 10 µM [25]: 62%; inhibition of growth at 10 µM [26]: 62%; inhibition of growth at 10 µM [27]: 62%; inhibition of growth at 10 µM [28]: 62%; inhibition of growth at 10 µM [29]: 62%; inhibition of growth at 10 µM [30]: 62%; inhibition of growth at 10 µM [31]: 62%; inhibition of growth at 10 µM [32]: 62%
COc1cc2nc(-c3ccc(Cl)cc3)cc(OCCCN3CCOCC3)c2cc1OC		2.15 µM	1.12 µM	1.01 µM	3.87 µM	1.15 µM	1.78 µM	0.62 µM			2.85 µM	2.01 µM	0.997 µM	1.94 µM		2.02 µM		0.61 µM	1.92 µM	1.58 µM	inhibition of growth at 10 µM [21]: 62%; inhibition of growth at 10 µM [22]: 62%; inhibition of growth at 10 µM [23]: 62%; inhibition of growth at 10 µM [24]: 62%; inhibition of growth at 10 µM [25]: 62%; inhibition of growth at 10 µM [26]: 62%; inhibition of growth at 10 µM [27]: 62%; inhibition of growth at 10 µM [28]: 62%; inhibition of growth at 10 µM [29]: 62%; inhibition of growth at 10 µM [30]: 62%; inhibition of growth at 10 µM [31]: 62%; inhibition of growth at 10 µM [32]: 62%
COc1cc2nc(-c3ccc(C(F)(F)F)cc3)cc(OCCCN3CCCC3)c2cc1OC	2.39 µM	0.806 µM	1.13 µM	0.565 µM	1.34 µM	0.458 µM	2.02 µM	0.401 µM	3.71 µM	1.91 µM	0.994 µM	1.01 µM	0.343 µM	2.13 µM	2.15 µM	0.653 µM	1.93 µM	0.446 µM	1.41 µM	0.803 µM	
COc1cc2nc(-c3ccc(C(F)(F)F)cc3)cc(OCCCN3CCC(O)CC3)c2cc1OC	5.76 µM	1.66 µM	1.34 µM	0.919 µM	6.87 µM	0.847 µM	2.71 µM	0.456 µM	9.14 µM	6.16 µM	3.27 µM	2.65 µM	1.59 µM	4.72 µM	6.1 µM	1.65 µM	3.85 µM	0.486 µM	2.28 µM	3.14 µM	
COc1cc2nc(-c3ccc(C(F)(F)F)cc3)cc(OCCCN3CCOCC3)c2cc1OC	5.7 µM	1.95 µM	0.706 µM	0.498 µM	3.42 µM	0.64 µM	1.77 µM	0.529 µM	10.3 µM	2.36 µM	2.51 µM	1.38 µM	0.406 µM	1.76 µM	3.73 µM	1.04 µM	3.32 µM	0.54 µM	1.67 µM	1.92 µM	
